What was measured:
[1] = target: T1, Human immunodeficiency virus type 1 protease (Human immunodeficiency virus 1, UniProt Q72874); experiment: (§1) Tested for inhibition of synthetic HIV-1 protease by using fluorometric assay
[2] = target: T1, Human immunodeficiency virus type 1 protease; experiment: as §1; remark: listed apart in the source
Outline: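 Synthetic HIV-1 PR (SF2 isolate; C67B, C95B, Q7K, L33I mutations, B = L-α-aminobutyric acid) solubilized in 6 M Gu·HCl, refolded 60 min in phosphate pH 7.0/glycerol/BSA buffer. Continuous fluorimetric assay with 50 μM Abz-Thr-Ile-Nle-Phe(p-NO2)-Gln-Arg-NH2 in MES pH 6.5, 100 mM NaCl, 10% glycerol, I = 0.1 M, 37 °C, varying inhibitor. Ki from Dixon or Henderson plots; Km from Hanes plot.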

Row | Structure (SMILES) | Ki [1] [nM] | Ki [2] [nM]
1 | CC(C)CCN(C[C@@H](O)[C@@H]1Cc2ccc(cc2)OCCCCCC(=O)N[C@@H](C(C)C)C(=O)N1)S(=O)(=O)c1c(C(C)C)cc(C(C)C)cc1C(C)C | 4700 | 
2 | CC(C)CCN(C[C@@H](O)[C@@H]1Cc2ccc(cc2)OCCCCCC(=O)N[C@@H](C(C)C)C(=O)N1)S(=O)(=O)c1ccccc1 |  | 1.6
3 | CC[C@@H](C)[C@@H]1NC(=O)[C@@H](NC[C@@H](O)[C@H](Cc2ccccc2)NC(=O)OC(C)(C)C)Cc2ccc(cc2)OCCCNC1=O |  | 4
4 | CC(C)CCN(C[C@@H](O)[C@@H]1Cc2ccc(cc2)OCCCCC(=O)N[C@@H](C(C)C)C(=O)N1)S(=O)(=O)c1ccccc1 |  | 0.4
5 | CC(C)[C@@H]1NC(=O)CCCCCOc2ccc(cc2)C[C@@H]([C@H](O)CN(CCCCCC(=O)O)S(=O)(=O)c2ccc(N)cc2)NC1=O | 60 | 
6 | CC[C@@H](C)[C@@H]1NC(=O)[C@@H](NC[C@@H](O)[C@H](Cc2ccccc2)NC(=O)OC2CCOC2)Cc2ccc(cc2)OCCCNC1=O (stereo not given in full) |  | 4
7 | CC(C)[C@@H]1NC(=O)CCCCCOc2ccc(cc2)C[C@@H]([C@H](O)CN(C2CCCC2)S(=O)(=O)c2ccc(N)cc2)NC1=O | 3 | 
8 | CC(C)[C@@H]1NC(=O)CCCCCOc2ccc(cc2)C[C@@H]([C@H](O)CN(CCc2ccccc2)S(=O)(=O)c2ccc(N)cc2)NC1=O | 8 | 
9 | CC(C)CCN(C[C@@H](O)[C@@H]1Cc2ccc(cc2)OCCCC(=O)N[C@@H](C(N)=O)C(=O)N1)S(=O)(=O)c1ccccc1 |  | 1
10 | CCCCCCN(C[C@@H](O)[C@@H]1Cc2ccc(cc2)OCCCCCC(=O)N[C@@H](C(C)C)C(=O)N1)S(=O)(=O)c1ccc(N)cc1 | 14 | 
11 | COc1ccc(CCN(C[C@@H](O)[C@@H]2Cc3ccc(cc3)OCCCCCC(=O)N[C@@H](C(C)C)C(=O)N2)S(=O)(=O)c2ccc(N)cc2)cc1 | 3 | 
12 | CC(C)CCN(C[C@@H](O)[C@@H]1Cc2ccc(cc2)OCCCCCC(=O)N[C@@H](C(C)C)C(=O)N1)S(=O)(=O)c1ccc2ccccc2c1 | 1 | 
13 | CC[C@H](C)[C@H](NC(=O)[C@@H](NC(=O)[C@@H]1CCCN1)C(C)C)C(=O)NCC(O)C1Cc2ccc(cc2)OCCCC(=O)NC(CC(N)=O)C(=O)N1 (stereo not given in full) |  | 12
14 | CC(C)CCN(C[C@@H](O)[C@@H]1Cc2ccc(cc2)OCCCCCC(=O)N[C@@H](C(C)C)C(=O)N1)NC(=O)NC1CCCCC1 | 207 | 
15 | CC[C@@H](C)[C@@H]1NC(=O)[C@@H](NC[C@@H](O)[C@@H]2Cc3ccc(cc3)OCCCCC(=O)N[C@@H](C(C)C)C(=O)N2)Cc2ccc(cc2)OCCCNC1=O |  | 5
16 | CC(C)CCN(C[C@@H](O)[C@@H]1Cc2ccc(cc2)OCCCCCC(=O)N[C@@H](C(C)C)C(=O)N1)NC(=O)NCc1ccccc1 | 314 | 
17 | CC[C@@H](C)[C@@H]1NC(=O)[C@@H](NC[C@@H](O)[C@H](Cc2ccccc2)NC(=O)[C@@H](NC(=O)[C@H](CC(C)C)NC(C)=O)C(C)C)Cc2ccc(cc2)OCCCNC1=O |  | 0.6
18 | CC(C)(C)N(CC(O)C1Cc2ccc(cc2)OCCCC(=O)NC(CC(N)=O)C(=O)N1)C(=O)C1CCCCN1 (stereo not given) |  | 12
19 | CC(C)CCN(C[C@@H](O)[C@@H]1Cc2ccc(cc2)OCCCCCC(=O)N[C@@H](C(C)C)C(=O)N1)S(=O)(=O)c1cccc([N+](=O)[O-])c1 | 145 | 
20 | CC[C@@H](C)[C@@H]1NC(=O)[C@@H](NC[C@@H](O)[C@H](Cc2ccccc2)NC(=O)[C@H](C(C)C)N2CCCC2=O)Cc2ccc(cc2)OCCCNC1=O |  | 1
21 | CC[C@@H](C)[C@@H]1NC(=O)[C@@H](NC[C@H](Cc2ccccc2)NC(=O)OC(C)(C)C)Cc2ccc(cc2)OCCCNC1=O |  | 44
22 | CC(=O)Nc1ccc(S(=O)(=O)N(CCC(C)C)C[C@@H](O)[C@@H]2Cc3ccc(cc3)OCCCCCC(=O)N[C@@H](C(C)C)C(=O)N2)cc1 | 10 | 
23 | CCC(C)N(C[C@@H](O)[C@@H]1Cc2ccc(cc2)OCCCCCC(=O)N[C@@H](C(C)C)C(=O)N1)S(=O)(=O)c1ccc(N)cc1 (stereo not given in full) | 2 | 
24 | CC(C)CCN(C[C@@H](O)[C@@H]1Cc2ccc(cc2)OCCCCCC(=O)N[C@@H](C(C)C)C(=O)N1)S(=O)(=O)c1cccc2cccnc12 | 295 | 
25 | CC[C@@H](C)[C@@H]1NC(=O)[C@@H](NC[C@@H](O)[C@H](Cc2ccccc2)NC(=O)c2cccc(C)c2)Cc2ccc(cc2)OCCCNC1=O |  | 15

Reference: ChEMBL document CHEMBL1149114, “Countering cooperative effects in protease inhibitors using constrained beta-strand-mimicking templates in focused combinatorial libraries” (J Med Chem, 2004)
